The values below come from ChEMBL document CHEMBL1671715, “Depolarization, bacterial membrane composition, and the antimicrobial action of ceragenins” (2010).

Values after ≈ are worked out from the molar mass of the structure shown. Active and inactive are the calls of the source. The rule behind the calls is not given here.

The subject of assay [1] is Escherichia coli. Briefly: Induction of outer membrane permeabilization of Escherichia coli ML-35p by nitrocefin permeation based spectrophotometric assay. Type of assay: functional, organism-based. In outline:
(§1)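 E. coli ML-35p grown overnight in TSB at 37°C, washed three times in 10 mM phosphate/0.1 M NaCl, pH 7.4. Diluted to 10^6 CFU/ml in the same buffer with 300 μg/ml TSB. Ceragenin or melittin 0–100 μg/ml, in duplicate. Outer membrane: 30 μM nitrocefin, A486. Inner membrane: 2.5 mM ONPG, A420. Read every 2 min for 60 min at 37°C with shaking.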

The subject of assay [2] is Paenibacillus polymyxa. Briefly: Bactericidal activity against Bacillus polymyxa ATCC 21830 with lipid composition of 60% phosphatidylethanolamine, 3% phosphatidylglycerol and 8% cardiolipin by broth microdilution method. Type of assay: functional. In outline: (§2)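 Cells were incubated 24 h with incrementally varied ceragenin concentrations, then plated on tryptic soy agar. MBC is the lowest concentration completely eradicating bacteria (detection limit 10 CFU/ml).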

In assay [3] the test system is Bacillus cereus. Nature of the assay: Bactericidal activity against Bacillus cereus ATCC 11778 with lipid composition of 43% phosphatidylethanolamine, 40% phosphatidylglycerol and 17% cardiolipin by broth microdilution method. The class given is functional. In outline: as §2
Assay [4] has as its system Enterococcus faecalis. Nature of the assay: Bactericidal activity against Enterococcus faecalis ATCC 29212 with lipid composition of 0% phosphatidylethanolamine, 27% phosphatidylglycerol and 19% cardiolipin by broth microdilution method. The class given is functional. A digest of the protocol: as §2
Assay [5] has as its system Staphylococcus epidermidis. Nature of the assay: Bactericidal activity against Staphylococcus epidermidis ATCC 35984 with lipid composition of 0% phosphatidylethanolamine, 90% phosphatidylglycerol and 1% cardiolipin by broth microdilution method. The class given is functional. In outline:
as §2

For assay [6], the system named is Staphylococcus aureus. Nature of the assay: Bactericidal activity against Staphylococcus aureus ATCC 25923 with lipid composition of 0% phosphatidylethanolamine, 67% phosphatidylglycerol and 19% cardiolipin by broth microdilution method. The class given is functional. The conditions noted are these: in the assay text read “57% phosphatidylglycerol” for “67% phosphatidylglycerol”. A digest of the protocol: as §2

The test system of assay [7] is Staphylococcus aureus. Nature of the assay: Bactericidal activity against methicillin-resistant Staphylococcus aureus ATCC BAA-41 with lipid composition of 0% phosphatidylethanolamine, 57% phosphatidylglycerol and 19% cardiolipin by broth microdilution method. The class given is functional. In outline:
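Cells were incubated 24 h with stepwise-varied ceragenin concentrations, then each sample was plated on tryptic soy agar. MBC was taken as the lowest concentration giving complete kill (detection limit 10 CFU/ml).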

The test system of assay [8] is Paenibacillus polymyxa. Briefly: Induction of cytoplasmic membrane depolarization in Bacillus polymyxa ATCC 21830 with lipid composition of 60% phosphatidylethanolamine, 3% phosphatidylglycerol and 8% cardiolipin at MBC by DiS-C2 dye based fluorimetric assay. The class given is functional. A digest of the protocol: (§3)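 Overnight TSB cultures (37°C) were washed three times in 250 mM sucrose, 5 mM MgSO4, 10 mM K phosphate, pH 7.0, and diluted to A600 0.085 with 1 μM DiS-C2(5). Dye loaded 7 min at room temperature, then 7 min at 37°C. Ceragenin added with stirring at 37°C; fluorescence (ex 600/em 660 nm) read every 30 s. Depolarization at 330 s is expressed as % of the maximal fluorescence increase at 4× MBC.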

Assay [9] has as its system Bacillus cereus. Briefly: Induction of cytoplasmic membrane depolarization in Bacillus cereus ATCC 11778 with lipid composition of 43% phosphatidylethanolamine, 40% phosphatidylglycerol and 17% cardiolipin at MBC by DiS-C2 dye based fluorimetric assay. Type of assay: functional. A digest of the protocol:
as §3

For assay [10], the system named is Enterococcus faecalis. Briefly: Induction of cytoplasmic membrane depolarization in Enterococcus faecalis ATCC 29212 with lipid composition of 0% phosphatidylethanolamine, 27% phosphatidylglycerol and 19% cardiolipin at MBC by DiS-C2 dye based fluorimetric assay. The class given is functional. In outline: as §3
The subject of assay [11] is Staphylococcus epidermidis. Nature of the assay: Induction of cytoplasmic membrane depolarization in Staphylococcus epidermidis ATCC 35984 with lipid composition of 0% phosphatidylethanolamine, 90% phosphatidylglycerol and 1% cardiolipin at MBC by DiS-C2 dye based fluorimetric assay. Type of assay: functional. A digest of the protocol:
as §3

Assay [12] deals with Staphylococcus aureus. Nature of the assay: Induction of cytoplasmic membrane depolarization in Staphylococcus aureus ATCC 25923 with lipid composition of 0% phosphatidylethanolamine, 57% phosphatidylglycerol and 19% cardiolipin at MBC by DiS-C2 dye based fluorimetric assay. Type of assay: functional. A digest of the protocol:
as §3

Assay [13] has as its system Staphylococcus aureus. Briefly: Induction of cytoplasmic membrane depolarization in Staphylococcus aureus ATCC BAA-41 with lipid composition of 0% phosphatidylethanolamine, 57% phosphatidylglycerol and 19% cardiolipin at MBC by DiS-C2 dye based fluorimetric assay. Type of assay: functional. A digest of the protocol:
as §3

Assay [14] has as its system Escherichia coli. Briefly: Induction of inner membrane permeabilization of Escherichia coli ML-35p at 100 ug/ml by ONPG hydrolysis based spectrophotometric assay.
The test system of assay [15] is Escherichia coli. Nature of the assay: Bactericidal activity against Escherichia coli ATCC 25922 with lipid composition of […], 15% phosphatidylglycerol and 5% cardiolipin by broth microdilution method. The class given is functional. In outline: (§4)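 MBC by broth microdilution in the Gram-negative depolarization buffer (20 mM glucose, 5 mM HEPES, pH 7.3). Cells were incubated 24 h with incrementally varied ceragenin concentrations and plated on tryptic soy agar. MBC is the lowest concentration completely eradicating bacteria (detection limit 10 CFU/ml).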

The test system of assay [16] is Klebsiella pneumoniae. Briefly: Bactericidal activity against Klebsiella pneumoniae ATCC 13883 with lipid composition of 82% phosphatidylethanolamine, 5% phosphatidylglycerol and 6% cardiolipin by broth microdilution method. Type of assay: functional. A digest of the protocol:
as §4

Assay [17] deals with Pseudomonas aeruginosa. Briefly: Bactericidal activity against Pseudomonas aeruginosa ATCC 27852 with lipid composition of 60% phosphatidylethanolamine, 21% phosphatidylglycerol and 11% cardiolipin by broth microdilution method. The class given is functional. In outline: as §4
Assay [18] has as its system Escherichia coli. Nature of the assay: Induction of inner membrane permeabilization of Escherichia coli ML-35p by ONPG hydrolysis based spectrophotometric assay. The class given is functional, organism-based. In outline: as §1
The test system of assay [19] is Klebsiella pneumoniae. Nature of the assay: Induction of outer membrane permeabilization of Klebsiella pneumoniae ATCC 13883 at MBC by DiS-C2 dye based fluorimetric assay. Type of assay: functional, organism-based. In outline: (§5)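 Overnight TSB cultures (37°C), washed three times in TSB, then suspended in 20 mM glucose/5 mM HEPES, pH 7.3, at A600 0.085 with 1 μM DiS-C2(5). Equilibrated about 60 min at 37°C to a stable baseline. EDTA or ceragenin added; fluorescence (ex 600/em 660 nm) read every 30 s with stirring at 37°C. A fluorescence drop indicates outer-membrane permeabilization and dye uptake.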

Assay [20] concerns Escherichia coli. Nature of the assay: Induction of outer membrane permeabilization of Escherichia coli ATCC 25922 at MBC by DiS-C2 dye based fluorimetric assay. The class given is functional, organism-based. A digest of the protocol:
as §5

As to `C[C@H](CCCNCCCNCCCN)[C@H]1CC[C@H]2[C@@H]3[C@H](OCCCN)C[C@@H]4C[C@H](OCCCN)CC[C@]4(C)[C@H]3C[C@H](OCCCN)[C@]12C`, the Activity entry in [1] is “Dose-dependent effect”; in [8], 39.6%; in assay [9] it was 79.7%; in [10], 77.2%; in [11], 26.3%; in assay [12] it was 39.8%. The same compound yielded an Activity in assay [13] of 15.3%. Also, the MBC turned out to be 2.5 µg/mL (≈ 3.68 µM) in [2]; 7 µg/mL (≈ 10.3 µM) in assay [3]; 280 µg/mL (≈ 412 µM) in [4]; 2.5 µg/mL (≈ 3.68 µM) in [5]; 49 µg/mL (≈ 72.2 µM) in assay [6]; 28 µg/mL (≈ 41.2 µM) in assay [7]. In addition, the outcome in [14] was inactive.
Regarding `CCCCCCCCNCCC[C@@H](C)[C@H]1CC[C@H]2[C@@H]3[C@H](OCCCN)C[C@@H]4C[C@H](OCCCN)CC[C@]4(C)[C@H]3C[C@H](OCCCN)[C@]12C`, the MBC was 1.5 µg/mL (≈ 2.22 µM) in assay [15]; 2.5 µg/mL (≈ 3.69 µM) in [16]; 3.5 µg/mL (≈ 5.17 µM) in assay [17]; 2.5 µg/mL (≈ 3.69 µM) in [2]; 1 µg/mL (≈ 1.48 µM) in [3]; 5.5 µg/mL (≈ 8.12 µM) in assay [4]. Further, the MBC in [5] was 1 µg/mL (≈ 1.48 µM); in assay [6] it was 2.5 µg/mL (≈ 3.69 µM); in [7], 2 µg/mL (≈ 2.95 µM). Besides, the result in [18] was Active. Moreover, the Activity result is “Dose-dependent effect” in assay [1]; 88.4% in [8]; 86.7% in assay [9]; 74% in [10]; 25% in assay [11]; 41.5% in assay [12]. The compound also registered an Activity in assay [13] of 45.8%.
As for `CC[C@H](C)[C@H](NC(=O)CN)C(=O)NCC(=O)N[C@@H](C)C(=O)N[C@H](C(=O)N[C@@H](CC(C)C)C(=O)N[C@@H](CCCCN)C(=O)N[C@H](C(=O)N[C@@H](CC(C)C)C(=O)N[C@H](C(=O)N[C@H](C(=O)NCC(=O)N[C@@H](CC(C)C)C(=O)N1CCC[C@H]1C(=O)N[C@@H](C)C(=O)N[C@@H](CC(C)C)C(=O)N[C@H](C(=O)N[C@@H](CO)C(=O)N[C@@H](Cc1c[nH]c2ccccc12)C(=O)N[C@H](C(=O)N[C@@H](CCCCN)C(=O)N[C@@H](CCCNC(=N)N)C(=O)N[C@@H](CCCCN)C(=O)N[C@@H](CCCNC(=N)N)C(=O)N[C@@H](CCC(N)=O)C(=O)N[C@@H](CCC(N)=O)C(N)=O)[C@@H](C)CC)[C@@H](C)CC)[C@@H](C)O)[C@@H](C)O)C(C)C)C(C)C`, the outcome in assay [1] was Active.
`C[C@H](CCCO)[C@H]1CC[C@H]2[C@@H]3[C@H](OCCCN)C[C@@H]4C[C@H](OCCCN)CC[C@]4(C)[C@H]3C[C@H](OCCCN)[C@]12C`: the MBC in assay [15] was found to be 10 µg/mL (≈ 17.7 µM); in assay [16] it was 12.5 µg/mL (≈ 22.1 µM); in assay [17], 12 µg/mL (≈ 21.2 µM); in assay [2] it was 15 µg/mL (≈ 26.5 µM); in [3], 7 µg/mL (≈ 12.4 µM); in assay [4] it was 50 µg/mL (≈ 88.4 µM). Moreover, the minimal bactericidal concentration (MBC) was found to be 12 µg/mL (≈ 21.2 µM) in [5], 35 µg/mL (≈ 61.9 µM) in [6] and 19 µg/mL (≈ 33.6 µM) in assay [7]. Besides, the outcome in assay [19] and in assay [20] was Active. Also, the Activity entry was “Dose-dependent effect” in assay [1]; 96.6% in [8]; 84.7% in assay [9]; 80.6% in assay [10]; 60.1% in [11]; 82.8% in [12]. This compound also returned an Activity in [13] of 39%. Also, in [14], the result was inactive.
